ChEMBL document CHEMBL4808161, “Structure-Activity Relationship Study of Amidobenzimidazole Analogues Leading to Potent and Systemically Administrable Stimulator of Interferon Gene (STING) Agonists” (J Med Chem, 2021)

What was measured:
[1] = target: T1, Stimulator of interferon genes protein (Mus musculus, UniProt Q3TBT3); test: Activation of mouse STING expressed in RAW-Lucia ISG cells incubated for 24 hrs by secreted luciferase reporter gene assay
T1 sequence (Q3TBT3 whole entry): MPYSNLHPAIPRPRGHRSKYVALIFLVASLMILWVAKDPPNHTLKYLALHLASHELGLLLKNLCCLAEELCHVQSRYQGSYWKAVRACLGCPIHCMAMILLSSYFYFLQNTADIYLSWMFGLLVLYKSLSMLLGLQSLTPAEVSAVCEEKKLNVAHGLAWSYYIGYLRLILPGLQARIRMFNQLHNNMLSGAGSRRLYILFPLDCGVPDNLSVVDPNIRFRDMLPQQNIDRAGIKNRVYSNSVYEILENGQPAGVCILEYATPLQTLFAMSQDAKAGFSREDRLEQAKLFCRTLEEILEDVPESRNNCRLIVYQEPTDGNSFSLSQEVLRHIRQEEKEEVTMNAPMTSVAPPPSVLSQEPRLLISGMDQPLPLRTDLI

[2] = target: T2, Stimulator of interferon genes protein (Homo sapiens, UniProt Q86WV6); test: Activation of human STING (139 to 379 residues) expressed in THP1-Blue ISG cells at 10 uM incubated for 24 hrs by quanti-blue SEAP reporter gene assay relative to control; assay type: cell-based; conditions: filed as activator
T2 sequence (Q86WV6 whole entry, the tested form may be a part): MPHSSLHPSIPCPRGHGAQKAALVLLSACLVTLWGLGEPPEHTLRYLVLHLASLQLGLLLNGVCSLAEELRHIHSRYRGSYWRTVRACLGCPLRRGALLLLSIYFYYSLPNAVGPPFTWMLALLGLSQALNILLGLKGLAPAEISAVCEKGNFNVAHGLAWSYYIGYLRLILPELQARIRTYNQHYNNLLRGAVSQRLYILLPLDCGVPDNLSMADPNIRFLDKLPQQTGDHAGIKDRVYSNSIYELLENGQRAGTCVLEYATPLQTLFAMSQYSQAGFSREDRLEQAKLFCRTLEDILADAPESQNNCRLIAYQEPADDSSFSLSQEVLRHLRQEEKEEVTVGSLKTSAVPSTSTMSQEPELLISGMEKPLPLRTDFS
Summary of the method: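 THP1-Blue-ISG cells (1 × 10⁵/well) treated for 24 h; single-concentration screen at 10 μM. SEAP ISG reporter in 20 μL supernatant read with QUANTI-Blue at 650 nm. Activation given as fold over control, averaging at least two experiments.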

[3] = target: T3, Stimulator of interferon genes protein (Mus musculus) (UniProt Q3TBT3); test: Activation of mouse STING expressed in RAW-Lucia ISG cells at 50 uM incubated for 24 hrs by QUANTI-Luc luciferase reporter gene assay relative to control; conditions: filed as activator
T3 sequence (whole entry): T1 sequence (Q3TBT3 whole entry)

[4] = target: T2, Stimulator of interferon genes protein; test: Activation of human STING expressed in THP1-Dual cells incubated for 24 hrs by secreted luciferase reporter gene assay
[5] = target: Voltage-gated inwardly rectifying potassium channel KCNH2 (Homo sapiens, UniProt Q12809); test: Inhibition of human ERG
Sequence of Voltage-gated inwardly rectifying potassium channel KCNH2 (Q12809 whole entry): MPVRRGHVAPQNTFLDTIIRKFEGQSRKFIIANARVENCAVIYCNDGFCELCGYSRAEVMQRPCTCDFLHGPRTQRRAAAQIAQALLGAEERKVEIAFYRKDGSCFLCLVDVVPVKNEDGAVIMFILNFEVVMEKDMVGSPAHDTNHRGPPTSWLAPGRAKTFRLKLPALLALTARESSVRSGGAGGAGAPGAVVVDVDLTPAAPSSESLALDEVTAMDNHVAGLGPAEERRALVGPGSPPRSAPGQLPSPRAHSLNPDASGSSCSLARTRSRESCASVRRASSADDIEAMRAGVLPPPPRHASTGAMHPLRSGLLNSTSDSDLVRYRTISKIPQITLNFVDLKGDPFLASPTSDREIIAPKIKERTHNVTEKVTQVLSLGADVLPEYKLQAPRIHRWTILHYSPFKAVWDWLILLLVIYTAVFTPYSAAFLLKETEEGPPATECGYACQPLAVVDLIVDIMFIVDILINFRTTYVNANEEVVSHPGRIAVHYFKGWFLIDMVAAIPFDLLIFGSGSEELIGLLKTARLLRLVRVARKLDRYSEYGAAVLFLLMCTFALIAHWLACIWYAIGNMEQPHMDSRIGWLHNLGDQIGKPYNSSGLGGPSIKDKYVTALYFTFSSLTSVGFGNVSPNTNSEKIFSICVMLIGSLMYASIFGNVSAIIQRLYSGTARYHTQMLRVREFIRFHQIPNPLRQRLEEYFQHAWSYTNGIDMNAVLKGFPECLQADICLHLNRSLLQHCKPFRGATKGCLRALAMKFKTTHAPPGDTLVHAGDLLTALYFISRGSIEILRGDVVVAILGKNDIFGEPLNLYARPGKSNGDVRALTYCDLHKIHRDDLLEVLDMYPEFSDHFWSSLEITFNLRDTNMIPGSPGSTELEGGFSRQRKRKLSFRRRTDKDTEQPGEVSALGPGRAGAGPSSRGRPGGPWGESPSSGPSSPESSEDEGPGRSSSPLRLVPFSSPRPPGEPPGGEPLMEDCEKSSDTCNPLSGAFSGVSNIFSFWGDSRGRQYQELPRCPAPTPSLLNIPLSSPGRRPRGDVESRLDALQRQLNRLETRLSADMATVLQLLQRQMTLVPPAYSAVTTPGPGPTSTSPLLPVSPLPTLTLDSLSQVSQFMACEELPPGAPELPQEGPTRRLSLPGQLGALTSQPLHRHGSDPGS

[6] = target: T3, Stimulator of interferon genes protein (Mus musculus); test: Activation of mouse STING expressed in RAW-Lucia ISG cells at 50 uM incubated for 24 hrs by quanti-blue SEAP reporter gene assay relative to control; assay type: cell-based; conditions: filed as activator
[7] = Solubility of the compound; assay type: physicochemical
[8] = Observed AUCinfinity in rat at 1 mg/kg, iv; assay type: ADME, organism-based; parameters: time infinity, route intravenous, dose 1 mg/kg; conditions: in vivo
[9] = Observed volume of distribution at steady state in rat at 1 mg/kg, iv; assay type: ADME, organism-based; conditions: in vivo, read-out: Vdss
[10] = AUClast in rat at 1 mg/kg, iv; assay type: ADME, organism-based; parameters: time 0 - last, route intravenous, dose 1 mg/kg; conditions: in vivo
[11] = Observed MRT infinity in rat at 1 mg/kg, iv; assay type: ADME, organism-based; conditions: in vivo
[12] = Half life in rat at 1 mg/kg, iv; assay type: ADME, organism-based; conditions: in vivo
[13] = Observed clearance in rat at 1 mg/kg, iv; assay type: ADME, organism-based; conditions: in vivo

SMILES | EC50 [1] [µM] | fold change (FC) [2] | fold change (FC) [3] | EC50 [4] [µM] | fold change (FC) [6] | also measured
CCn1nc(C)cc1C(=O)/N=c1\[nH]c2cc(C3=NCCO3)cc(OC)c2n1C/C=C/Cn1/c(=N/C(=O)c2cc(C)nn2CC)[nH]c2cc(C(N)=O)cc(OCCCN3CCOCC3)c21 | > 50 | 18.3 | 0.99 | 1.54 | – | –
CCn1nc(C)cc1C(=O)Nc1nc2cc(C(N)=O)cc(OC)c2n1C/C=C/Cn1c(NC(=O)c2cc(C)nn2CC)nc2cc(C(N)=O)cc(OCCCN3CCOCC3)c21 [listing 1 of 2 here] | – | – | – | – | – | IC50 [5]: > 40 µM
CCn1nc(C)cc1C(=O)/N=c1\[nH]c2cc(-c3ncn[nH]3)cc(OC)c2n1[C@H]1CC[C@@H](n2/c(=N/C(=O)c3cc(C)nn3CC)[nH]c3cc(C(N)=O)cc(OCCCN4CCOCC4)c32)CC1 | – | 1.14 | – | – | 0.59 | –
COc1cc(C(N)=O)cc2nc(C(=O)CCC(=O)O)n(C/C=C/Cn3c(C(=O)CCC(=O)O)nc4cc(C(N)=O)cc(OCCCN5CCOCC5)c43)c12 | – | 9 | – | – | 1.4 | –
CCn1nc(C)cc1C(=O)/N=c1\[nH]c2cc(-c3ncn[nH]3)cc(OC)c2n1C/C=C/Cn1/c(=N/C(=O)c2cc(C)nn2CC)[nH]c2cc(-c3ncn[nH]3)cc(OCCCN3CCOCC3)c21 | – | 4.9 | 1.18 | – | – | –
CCn1nc(C)cc1C(=O)/N=c1\[nH]c2cc(-c3ncc[nH]3)cc(OC)c2n1C/C=C/Cn1/c(=N/C(=O)c2cc(C)nn2CC)[nH]c2cc(C(N)=O)cc(OCCCN3CCOCC3)c21 | > 50 | 17.5 | 1.42 | 3.28 | – | –
CCn1nc(C)cc1C(=O)/N=c1\[nH]c2cc(C(N)=O)cc(OC)c2n1C/C=C/Cn1c(C(=O)CCC(=O)O)nc2cc(C(N)=O)cc(OCCCN3CCOCC3)c21 | – | 0.86 | – | – | 0.93 | –
CCn1nc(C)cc1C(=O)/N=c1\[nH]c2cc(-c3ncn[nH]3)cc(OC)c2n1CCCCn1/c(=N/C(=O)c2cc(C)nn2CC)[nH]c2cc(C(N)=O)cc(OCCCN3CCOCC3)c21 | – | 1.28 | – | – | 1.2 | –
CCn1nc(C)cc1CCc1nc2cc(C(N)=O)cc(OC)c2n1C/C=C/Cn1c(CCc2cc(C)nn2CC)nc2cc(C(N)=O)cc(OCCCN3CCOCC3)c21 | – | 0.95 | 0.9 | – | – | –
COC(=O)CCC(=O)c1nc2cc(C(N)=O)cc(OC)c2n1C/C=C/Cn1c(C(=O)CCC(=O)OC)nc2cc(C(N)=O)cc(OCCCN3CCOCC3)c21 | > 50 | 6.16 | 1.01 | 29.1 | – | –
CCn1nc(C)cc1C(=O)/N=c1\[nH]c2cc(-c3nc(C)n[nH]3)cc(OC)c2n1C/C=C/Cn1/c(=N/C(=O)c2cc(C)nn2CC)[nH]c2cc(C(N)=O)cc(OCCCN3CCOCC3)c21 | > 50 | 18.8 | 0.92 | 2.55 | – | –
CCn1nc(C)cc1C(=O)/N=c1\[nH]c2cc(-c3ncc[nH]3)cc(OC)c2n1C/C=C/Cn1/c(=N/C(=O)c2cc(C)nn2CC)[nH]c2cc(-c3ncc[nH]3)cc(OCCCN3CCOCC3)c21 | – | 1.22 | 1.21 | – | – | –
CCn1nc(C)cc1C(=O)/N=c1\[nH]c2cc(-c3ncn[nH]3)cc(OC)c2n1C/C=C/Cn1/c(=N/C(=O)c2cc(C)nn2CC)[nH]c2cc(C#N)cc(OCCCN3CCOCC3)c21 | > 50 | 11.1 | 1.34 | 26 | – | –
CCn1nc(C)cc1C(=O)/N=c1\[nH]c2cc(C(N)=O)cc(OC)c2n1C/C=C/Cn1c(C(=O)CCC(=O)OC)nc2cc(C(N)=O)cc(OCCCN3CCOCC3)c21 | – | 0.83 | – | – | 0.9 | –
CCn1nc(C)cc1C(=O)/N=c1\[nH]c2cc(C(N)=O)cc(OC)c2n1C/C=C/Cn1/c(=N/C(=O)c2cc(C)nn2CC)[nH]c2cc(C#N)cc(OCCCN3CCOCC3)c21 | > 50 | 13.4 | 1.07 | 1.02 | – | –
CCn1nc(C)cc1C(=O)/N=c1\[nH]c2cc(C(N)=O)cc(OC)c2n1C/C=C/Cn1/c(=N/C(=O)c2cc(C)nn2CC)[nH]c2cc(-c3ncc[nH]3)cc(OCCCN3CCOCC3)c21 | > 50 | 17.3 | 1.18 | 0.79 | – | –
CCn1nc(C)cc1C(=O)/N=c1\[nH]c2cc(-c3ncn[nH]3)cc(OC)c2n1C/C=C/Cn1/c(=N/C(=O)c2cc(C)nn2CC)[nH]c2cc(C(N)=O)c3ccoc3c21 | – | 17 | – | – | 1.14 | –
CCn1nc(C)cc1C(=O)/N=c1\[nH]c2cc(-c3ncn[nH]3)cc(OC)c2n1C/C=C/Cn1/c(=N/C(=O)c2cc(C)nn2CC)[nH]c2cc(C(N)=O)cc(OCCCN3CCOCC3)c21.Cl.Cl.Cl | – | – | – | – | – | solubility [7]: 71.3 mg/mL; IC50 [5]: > 40 µM
CCn1nc(C)cc1C(=O)/N=c1\[nH]c2cc(C(N)=O)cc(OC)c2n1C/C=C/Cn1/c(=N/C(=O)c2cc(C)nn2CC)[nH]c2cc(-c3ncn[nH]3)cc(OCCCN3CCOCC3)c21 | > 50 | 17 | 2.17 | 0.33 | – | –
CCn1nc(C)cc1C(=O)Nc1nc2cc(C(N)=O)cc(OC)c2n1C/C=C/Cn1c(NC(=O)c2cc(C)nn2CC)nc2cc(C(N)=O)cc(OCCCN3CCOCC3)c21 [listing 2 of 2 here] | – | – | – | – | – | AUC(0-inf) [8]: 666 ng·h/mL; Vd [9]: 0.965 L/kg; AUC(0-t) [10]: 657 ng·h/mL; MRT inf [11]: 38 min; half-life [12]: 68.4 min; clearance [13]: 26 mL/min/kg
CCn1nc(C)cc1/C=C/c1nc2cc(C(N)=O)cc(OC)c2n1C/C=C/Cn1c(/C=C/c2cc(C)nn2CC)nc2cc(C(N)=O)cc(OCCCN3CCOCC3)c21 | – | 0.98 | 0.96 | – | – | –
CCn1nc(C)cc1C(=O)/N=c1\[nH]c2cc(-c3ncn[nH]3)cc(OC)c2n1C/C=C/Cn1/c(=N/C(=O)c2cc(C)nn2CC)[nH]c2cc(C(N)=O)cc(OCCCO)c21 | > 50 | 16.7 | 0.96 | 2.66 | – | –
CCn1nc(C)cc1C(=O)/N=c1\[nH]c2cc(-c3ncn[nH]3)cc(OC)c2n1[C@H]1CC[C@H](n2/c(=N/C(=O)c3cc(C)nn3CC)[nH]c3cc(C(N)=O)cc(OCCCN4CCOCC4)c32)CC1 | > 50 | 3.86 | 0.48 | > 50 | – | –
CCn1nc(C)cc1C(=O)/N=c1\[nH]c2cc(C#N)cc(OC)c2n1C/C=C/Cn1/c(=N/C(=O)c2cc(C)nn2CC)[nH]c2cc(C#N)cc(OCCCN3CCOCC3)c21 | > 50 | 7.9 | – | > 50 | 1.16 | –
CCn1nc(C)cc1C(=O)/N=c1\[nH]c2cc(-c3cn(CCOCCOC)nn3)cc(OC)c2n1C/C=C/Cn1/c(=N/C(=O)c2cc(C)nn2CC)[nH]c2cc(C(N)=O)cc(OCCCN3CCOCC3)c21 | – | 17.2 | 1.16 | – | – | –
CCn1nc(C)cc1C(=O)/N=c1\[nH]c2cc(-c3ncn[nH]3)cc(OC)c2n1C/C=C/Cn1/c(=N/C(=O)c2cc(C)nn2CC)[nH]c2cc(C(N)=O)c3c(c21)OCCO3 | – | 1.58 | – | – | 1.1 | –
